“Also recorded” adds a separate entry of the source. Marks after values point to notes of the source that are not given here.
What was measured:
healthy volunteers = conditions: doses of up to 1200 mg for 10 days; cited from earlier work
healthy subjects = assay: Safety and tolerability monitoring; format: in vivo, human
How it was run: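 All enrolled subjects were monitored on placebo or once-daily 10–600 mg oral capsules for up to 15 days. Monitoring covered vital signs, serum and plasma electrolytes, plasma renin activity, aldosterone, plasma and salivary cortisol, and adverse events coded by MedDRA 11.0 preferred term.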

HDL-C and LDL-C = assay: Emax model of plasma evacetrapib exposure; format: in vivo, human; conditions: model estimate (90% CI)
How it was run: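 Change from baseline in HDL-C and LDL-C on Day 14 was fitted against steady-state plasma AUC. AUC came from LC/MS/MS and non-compartmental analysis. Model: Emax, the maximal response, and EAUC50, the AUC giving 50% of the maximal response.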

[1] = Multiple-dose pharmacokinetics of evacetrapib in plasma; format: in vivo, human; conditions: for CL/F: geometric mean (CV %)
How it was run: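 Once-daily oral doses of 10–600 mg for 14–15 days. Sampling: six serial samples on Day 1; 11 through 336 h after the last dose; trough samples on Days 2, 3, 4, 7 and 10. Acidified K2EDTA plasma was extracted by anion-exchange SPE with an isotope-labelled internal standard. Analysis by C18 LC/MS/MS, positive ion, SRM m/z 639→314. Range 1–1000 ng/ml. Parameters by non-compartmental analysis; dose proportionality on Day 14 by power model.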

CETP mass = assay: Serum CETP mass by sandwich ELISA in healthy subjects; format: in vivo, human; conditions: for CETP mass: Mean % change from baseline (90% CI) / CETP mass: Mean % change vs placebo (90 % CI): trough (predose) day 14
How it was run: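 CETP mass was measured in serum by sandwich ELISA. Samples were taken at baseline and on Days 2, 7 and 14 of once-daily oral dosing (10–600 mg) or placebo.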

dyslipidemic patients = conditions: cited from earlier work
[2] = AUC producing 50% of maximal response
[3] = Phase 2, nearly 400 dyslipidemic patients

- CL/F ([1]; 10 mg once daily, steady state): 17.5 (21) l/h
- CL/F ([1]; 100 mg once daily, steady state): 21.7 (30) l/h
- CL/F ([1]; 300 mg once daily, steady state): 39.6 (44) l/h
- CL/F ([1]; 600 mg once daily, steady state, n = 24): 43.6 ^e (34) l/h
- dose proportionality of plasma exposure ([1]; 10–600 mg): less than dose-proportional
- mean apparent oral clearance at steady state, range across doses ([1]; 10–600 mg): 17.5 to 43.6 L/h
- AUCt,ss for 600 mg relative to 100 mg ([1]; after 14 daily doses): approximately threefold
- accumulation ratio during multiple dosing ([1]; based on trough concentrations, between Days 1 and 14): 2–2.5
- half-life ([1]; human, plasma, oral): 24 to 44 h
- Tmax ([1]; human, plasma, oral, 10 mg, tmax, 10 mg once daily, steady state, median (range)): 4.02 h
- time to steady state ([1]; once-daily dosing): approximately 10 days
SMILES: Cc1cc(C)c2c(c1)[C@@H](N(Cc1cc(C(F)(F)F)cc(C(F)(F)F)c1)c1nnn(C)n1)CCCN2C[C@H]1CC[C@H](C(=O)O)CC1 [evacetrapib]
- QT interval prolongation (healthy volunteers): no evidence of QT interval prolongation
- tolerability (healthy volunteers): well tolerated
- severity of adverse events (healthy subjects; 10–600 mg): mild to moderate
- tolerability (healthy subjects; 10–600 mg for up to 15 days): generally well tolerated
- changes in routine serum chemistries (liver transaminases, complete blood counts, urinalysis) (healthy subjects; in vivo): No clinically relevant changes
- effect on aldosterone (healthy subjects; multiple daily doses): no effect
- subjects reporting rash-related AEs (discontinued the study) (healthy subjects; two at 300 mg, two at 600 mg): Four
- EAUC50 for the HDL-C model (HDL-C and LDL-C; [2]): 4110 ng·h/mL
- EAUC50 for the LDL-C model (HDL-C and LDL-C; [2]): 582 (194 to 1810) ng · h/ml
- maximum theoretical change from baseline for HDL-C (Emax) (HDL-C and LDL-C; after 14 days of dosing): 126%
- maximum theoretical change from baseline for LDL-C (Emax) (HDL-C and LDL-C; after 14 days of dosing): −28.2%
- levels of evacetrapib 3 weeks after last dose ([1]; 600 mg/day for 14 days, crossover cohort, 3-week washout): undetectable levels; also recorded: complete washout
- levels of evacetrapib after 2-week (336 h) washout ([1]; each dose group): returned to levels at or near baseline; also recorded: decreased to near the lower limit of detection
- CETP mass: Mean % change from baseline (90% CI) (CETP mass; 10 mg/day): 20.18 (9.92, 30.45) %
- CETP mass: Mean % change vs placebo (90 % CI) (CETP mass; 10 mg/day): 20.58 (11.28, 29.88) ^*** %
- CETP mass: Mean % change from baseline (90% CI) (CETP mass; 100 mg/day): 95.77 (82.14, 109.41) %
- CETP mass: Mean % change vs placebo (90 % CI) (CETP mass; 100 mg/day): 96.17 (76.37, 115.97) ^*** %
- CETP mass: Mean % change from baseline (90% CI) (CETP mass; 300 mg/day): 131.72 (122.10, 141.34) %
- CETP mass: Mean % change vs placebo (90 % CI) (CETP mass; 300 mg/day): 132.12 (115.85, 148.38) ^*** %
- CETP mass: Mean % change from baseline (90% CI) (CETP mass; 600 mg/day): 145.34 (133.29, 157.39) %
- CETP mass: Mean % change vs placebo (90 % CI) (CETP mass; 600 mg/day): 145.73 (128.99, 162.48) ^*** %
- CETP mass approximately 2 weeks after the last dose (CETP mass; human, in vivo): returned to levels at or near baseline; also recorded: returned to baseline
- tolerability (dyslipidemic patients; 12 weeks, daily doses up to 500 mg monotherapy or 100 mg with a statin): well tolerated
- decrease in LDL-C (dyslipidemic patients; [3]): up to 36%
- increase in HDL-C levels (dyslipidemic patients; [3]): up to 129%
- effects on blood pressure or mineralocorticoid activity (dyslipidemic patients; Phase 2): without having effects

Source: publication PMC4284021 (The Journal of Pharmacy and Pharmacology, 2014)
